Calls of active or inactive are those of the source. The calls are words filed in the database; no cut-off is given here.
What was measured:
Osteoblast [1] = test: Effect on integrin alpha 2 gene expression in rat primary osteoblast cells assessed as expression ratio of treated to untreated control by microarray analysis; assay type: functional
Method in brief: (§1)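 Resveratrol-treated and vehicle-treated primary osteoblasts were profiled on a mouse osteogenesis-focused cDNA array (GEArray Q series) built to track gene expression during osteogenic differentiation. Each gene's signal in treated cells was expressed as a ratio to untreated control.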

Osteoblast [2] = test: Effect on procollagen 1 alpha 1 gene expression in rat primary osteoblast cells assessed as expression ratio of treated to untreated control by microarray analysis; assay type: functional; method in brief: as §1
[3] = molecular target: T1, Alkaline phosphatase (Mus musculus) (UniProt Q9EQ79); test: Inhibition of induction of ALP activity in mouse MC3T3-E1 cells at 1 uM after 48 hrs in presence of BMP2-specific neutralizing antibody; assay type: cell-based
T1 sequence (whole entry): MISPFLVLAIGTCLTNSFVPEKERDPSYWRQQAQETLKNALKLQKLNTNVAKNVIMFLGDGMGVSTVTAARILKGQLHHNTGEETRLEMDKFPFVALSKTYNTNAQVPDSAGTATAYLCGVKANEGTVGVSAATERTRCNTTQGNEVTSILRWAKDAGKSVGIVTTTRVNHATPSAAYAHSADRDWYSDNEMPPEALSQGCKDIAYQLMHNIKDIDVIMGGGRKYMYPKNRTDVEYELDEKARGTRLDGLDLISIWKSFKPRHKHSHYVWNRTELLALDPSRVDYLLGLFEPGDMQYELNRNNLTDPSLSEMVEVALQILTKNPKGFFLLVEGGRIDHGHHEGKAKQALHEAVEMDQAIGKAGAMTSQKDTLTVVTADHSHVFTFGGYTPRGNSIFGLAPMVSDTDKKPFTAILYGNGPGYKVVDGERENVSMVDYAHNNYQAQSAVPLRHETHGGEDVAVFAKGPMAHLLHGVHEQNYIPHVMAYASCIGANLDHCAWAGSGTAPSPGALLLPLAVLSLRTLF

MCF7 = test: Antitumor activity against human MCF7 cells xenografted in SCID mouse orthotropic model assessed as inhibition of 17beta estradiol-induced tumor formation at 10 mg/kg for 2 days; assay type: functional; parameters: scale not given: the % may be the effect or the level left
Method in brief: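 Tumor cells were inoculated orthotopically into the mammary fat pad of 6-week-old female SCID mice. […] Tumor volume was calculated as LW2/2. Tumor formation was scored as mice with tumors per total (20 per group), and tumor weight as mean ± S.D. Groups were compared by one-way ANOVA with LSD post-hoc comparisons.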

MC3T3-E1 [4] = test: Reversal of induction in nuclear translocation of ERalpha in mouse MC3T3-E1 cells at 1 uM in presence of PP2; assay type: functional, cell-based
Method in brief: (§2)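 Src phosphorylation, ERα nuclear translocation and BMP-2 protein analysed by Western blot with ECL detection. Three independent experiments.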

[5] = molecular target: RAC-alpha serine/threonine-protein kinase (Homo sapiens) (UniProt P31749); test: Reversal of induction of Akt inactivation in human MDA-MB-231 cells transfected with constitutively activated Akt mutant; assay type: cell-based
Sequence of RAC-alpha serine/threonine-protein kinase (Homo sapiens) (P31749 whole entry): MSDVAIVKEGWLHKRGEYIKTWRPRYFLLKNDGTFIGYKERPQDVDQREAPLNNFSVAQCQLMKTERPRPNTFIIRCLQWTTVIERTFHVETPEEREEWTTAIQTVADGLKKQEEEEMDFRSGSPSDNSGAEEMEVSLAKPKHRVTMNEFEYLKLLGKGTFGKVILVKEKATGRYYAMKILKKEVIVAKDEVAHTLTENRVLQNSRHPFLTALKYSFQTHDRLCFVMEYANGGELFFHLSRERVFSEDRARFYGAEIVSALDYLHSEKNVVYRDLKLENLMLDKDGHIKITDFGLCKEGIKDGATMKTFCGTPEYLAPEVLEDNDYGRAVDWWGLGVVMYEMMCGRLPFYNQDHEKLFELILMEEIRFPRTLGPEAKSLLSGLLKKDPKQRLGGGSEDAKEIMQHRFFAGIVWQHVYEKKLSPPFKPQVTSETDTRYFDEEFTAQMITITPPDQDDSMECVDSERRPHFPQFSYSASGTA

Osteoblast [6] = test: Effect on platelet derived growth factor alpha gene expression in rat primary osteoblast cells assessed as expression ratio of treated to untreated control by microarray analysis; assay type: functional; method in brief: as §1
Osteoblast [7] = test: Increase in osteocalcin levels in rat primary osteoblast cells at 1 uM after 72 hrs by ELISA; assay type: functional, cell-based
Method in brief: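 Cells treated with 1 μm for 72 h; osteocalcin or osteopontin in culture medium by sandwich ELISA, HRP-streptavidin/TMB, 450 nm; percent change versus untreated control.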

Osteoblast [8] = test: Effect on procollagen 14alpha 1 gene expression in rat primary osteoblast cells assessed as expression ratio of treated to untreated control by microarray analysis; assay type: functional; method in brief: as §1
[9] = molecular target: Alkaline phosphatase, germ cell type (Homo sapiens) (UniProt P10696); test: Increase in ALP activity in human MG63 cells at 0.1 to 10 uM after 7 days; assay type: cell-based; details: MG-63
Sequence of Alkaline phosphatase, germ cell type (Homo sapiens) (P10696 20-503 limits assumed): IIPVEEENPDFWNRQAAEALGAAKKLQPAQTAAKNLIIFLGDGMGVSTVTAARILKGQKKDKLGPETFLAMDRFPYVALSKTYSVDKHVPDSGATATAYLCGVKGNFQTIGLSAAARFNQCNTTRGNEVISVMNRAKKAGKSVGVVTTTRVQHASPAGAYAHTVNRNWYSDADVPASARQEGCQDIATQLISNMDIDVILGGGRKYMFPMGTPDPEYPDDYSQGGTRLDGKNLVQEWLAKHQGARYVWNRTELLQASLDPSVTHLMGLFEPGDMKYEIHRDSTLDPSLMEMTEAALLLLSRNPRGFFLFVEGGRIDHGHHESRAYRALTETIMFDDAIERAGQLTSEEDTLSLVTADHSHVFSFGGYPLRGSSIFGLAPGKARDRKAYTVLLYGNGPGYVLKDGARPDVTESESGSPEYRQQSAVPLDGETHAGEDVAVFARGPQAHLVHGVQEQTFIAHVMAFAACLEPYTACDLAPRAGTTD

Osteoblast [10] = test: Effect on ubiquitin-conjugating enzyme E2D 3 gene expression in rat primary osteoblast cells assessed as expression ratio of treated to untreated control by microarray analysis; assay type: functional
Method in brief: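 GEArray Q series Mouse Osteogenesis cDNA array profiling osteogenic-differentiation genes in treated versus vehicle-treated primary osteoblasts.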

MC3T3-E1 [11] = test: Increase in proliferation of mouse MC3T3-E1 cells assessed as fraction of cells in S phase at 0.1 to 10 uM after 24 hr by flow cytometry; assay type: functional, cell-based
[12] = Reversal of increase in pBMP2 expression in mouse MC3T3-E1 cells transfected with dominant-negative mutant Src expression vector at 1 uM by luciferase method; assay type: functional, cell-based
Method in brief: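 BMP-2 promoter activity measured by dual-luciferase assay and expressed relative to the untreated vector control.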

Osteoblast [13] = test: Effect on fibroblast growth factor receptor 3 gene expression in rat primary osteoblast cells assessed as expression ratio of treated to untreated control by microarray analysis; assay type: functional
[14] = Reversal of induction in BMP2 expression in mouse MC3T3-E1 cells transfected with dominant-negative mutant Src expression vector at 1 uM by Western blot; assay type: functional, cell-based; method in brief: as §2
[15] = molecular target: T2, Estrogen receptor (Mus musculus) (UniProt P19785); test: Reversal of increase in DNA-binding activity of ERalpha in nuclear extracts of mouse MC3T3-E1 cells by electrophoretic mobility shift assays in presence of short interfering ER alpha-RNA; assay type: cell-based
T2 sequence (whole entry): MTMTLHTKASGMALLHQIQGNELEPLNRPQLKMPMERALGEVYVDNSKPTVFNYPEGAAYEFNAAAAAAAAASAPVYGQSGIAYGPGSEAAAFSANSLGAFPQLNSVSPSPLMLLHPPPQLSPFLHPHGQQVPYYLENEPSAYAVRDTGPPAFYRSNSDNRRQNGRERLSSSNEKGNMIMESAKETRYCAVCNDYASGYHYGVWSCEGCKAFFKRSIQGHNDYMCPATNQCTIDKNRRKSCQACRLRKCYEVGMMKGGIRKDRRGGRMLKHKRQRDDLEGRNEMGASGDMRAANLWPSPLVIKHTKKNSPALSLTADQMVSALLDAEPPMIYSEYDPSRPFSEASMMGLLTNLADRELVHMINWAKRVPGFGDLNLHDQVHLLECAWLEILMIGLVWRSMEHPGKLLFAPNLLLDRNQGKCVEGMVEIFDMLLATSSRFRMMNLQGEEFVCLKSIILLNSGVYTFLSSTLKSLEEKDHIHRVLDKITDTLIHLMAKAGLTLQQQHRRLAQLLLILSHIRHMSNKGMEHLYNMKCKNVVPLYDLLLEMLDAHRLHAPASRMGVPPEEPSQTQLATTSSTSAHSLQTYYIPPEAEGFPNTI
Method in brief: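 Nuclear extracts of MC3T3-E1 cells. ER-binding probe [α-32P]dCTP end-labeled, 20-min binding at room temperature, 5-fold unlabeled competitor where used. Complexes resolved on 5% nondenaturing PAGE in Tris-borate-EDTA pH 8.3, then autoradiography.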

[16] = Reversal of induction in nuclear translocation of ERalpha in mouse MC3T3-E1 cells transfected with dominant-negative mutant Src expression vector at 1 uM; assay type: functional, cell-based; method in brief: as §2
[17] = Reversal of increase in pBMP2 expression in rat primary osteoblast cells transfected with dominant-negative mutant Src expression vector at 1 uM by luciferase method; assay type: functional, cell-based
Osteoblast [18] = test: Effect on histone H1 gene expression in rat primary osteoblast cells assessed as expression ratio of treated to untreated control by microarray analysis; assay type: functional; method in brief: as §1
Osteoblast [19] = test: Effect on procollagen 4 alpha 2 gene expression in rat primary osteoblast cells assessed as expression ratio of treated to untreated control by microarray analysis; assay type: functional; method in brief: as §1

Activity [3]: Active
Activity [5]: Active
Activity [9]: Active
Activity [15]: Active
SMILES: Oc1ccc(/C=C/c2cc(O)cc(O)c2)cc1 [RESVERATROL]
Ratio (Osteoblast [1]): 2.24
Ratio (Osteoblast [2]): 9.67
Activity (MCF7): 40%
Activity (MC3T3-E1 [4]): Active
Ratio (Osteoblast [6]): 4.34
Activity (Osteoblast [7]): Active
Ratio (Osteoblast [8]): 3.76
Ratio (Osteoblast [10]): 3.73
Activity (MC3T3-E1 [11]): Active
Activity [12]: Active
Ratio (Osteoblast [13]): 0.9
Activity [14]: Active
Activity [16]: Active
Activity [17]: Active
Ratio (Osteoblast [18]): 0.44
Ratio (Osteoblast [19]): 4.48

From ChEMBL document CHEMBL1156469 (2007)
